A value given as a limit tells only on which side of the number the result lay.

Here are results for 13 compounds from ChEMBL document CHEMBL1122459, “4-(Diphenylmethyl)-1-[(imino)methyl]piperidines as gastric antisecretory agents” (J Med Chem, 1983).

Assay [1] deals with Muscarinic acetylcholine receptor. Kind of assay: Displacement of [3H]- quinuclidinyl benzilate from rat brain Muscarinic acetylcholine receptor.
The species named for assay [2] is Rattus norvegicus. In words: Relative potency against atropine. Format: functional.
Assay [3] relates to Rattus norvegicus. Kind of assay: Antisecretory activity against acute gastric fistula(AGF) in rat when administered perorally. The assay is classed as functional. The conditions noted are these: Stomach, po. The method, boiled down:
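Female Sprague-Dawley rats, 120-160 g, fasted ≥18 h; drug or vehicle (0.5% methocel) po 1 h before surgery. Under ether, fundic fistula tube inserted; first 30-min sample discarded, then two 1-h collections. Volume measured, aliquot titrated to pH 7 with 0.01 N NaOH for total acid output. ED50 = dose for 50% inhibition vs controls, least-squares regression; ≥5 rats/group, ≥3 doses.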

Assay [4] can be described thus: Ratio between gastric emptying(GE) and acute gastric fistula(AGF). The assay is classed as functional, Stomach.
Assay [5] concerns Rattus norvegicus. In words: Anticholinergic activity against carbachol induced gastric emptying(GE) in rat when administered perorally. Format: functional. The note with it: Stomach, po. Summed up:
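Ten 1-mm polystyrene beads placed in stomach by tube 30 min later; carbachol 80 mcg/kg sc at 1 h post-dose; killed 15 min after. Beads left in stomach counted. ED50 = dose giving 50% inhibition of emptying vs controls, by least-squares regression; ≥5 rats/group, ≥3 dose groups.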

Assay [6] has as its system Rattus norvegicus. In words: Anticholinergic activity against carbachol-induced gastric emptying (GE) in rat when administered perorally. The note with it: Stomach, po.
The species named for assay [7] is Rattus norvegicus. In words: animal or person. The note with it: Stomach, po.

With `C#CC/N=C/N1CCC(C(c2ccccc2)c2ccccc2)CC1.Cl`, the I50 in assay [1] is recorded as 1300 nM. In addition, in the assay listed under Rattus norvegicus [2], the “Relative Potency” value amounted to 0.19. The figures for the ED50 in the assay on Rattus norvegicus [3] and in the assay on Rattus norvegicus [5] were 5.4 mg/kg and 8 mg/kg, respectively. For the same compound, the Ratio in assay [4] was 1.48.

In assay [1], `Cl.N=CN1CCC(C(c2ccccc2)c2ccccc2)CC1` had an I50 of 3 nM. Moreover, in the assay listed under Rattus norvegicus [2], the “Relative Potency” value is recorded as 81.7. In addition, the ED50 came out at 0.34 mg/kg with Rattus norvegicus [3] and 0.86 mg/kg in the assay with Rattus norvegicus [5]. In assay [4], the Ratio is reported as 2.53.

`C=CC/N=C/N1CCC(C(c2ccccc2)c2ccccc2)CC1` gave an I50 in assay [1] of 490 nM. Further, in the assay listed under Rattus norvegicus [2], the “Relative Potency” value is given as 0.51. The ED50 with Rattus norvegicus [3] was 10.4 mg/kg; with Rattus norvegicus [5], 13.2 mg/kg. Besides, the Ratio in assay [4] came to 1.27.

Compound `CCC(=N)N1CCC(C(c2ccccc2)c2ccccc2)CC1` showed an I50 in assay [1] of 70 nM. Further, the “Relative Potency” value in the assay listed under Rattus norvegicus [2] is 3.61. Besides, the ED50 in the assay on Rattus norvegicus [3] was 54.5 mg/kg; with Rattus norvegicus [5], 20 mg/kg. Besides, the Ratio in assay [4] came out at 0.37.

Consider `CCCCCCCCCC/N=C/N1CCC(C(c2ccccc2)c2ccccc2)CC1`, for which, in assay [1], the I50 came out at 3800 nM. The “Relative Potency” value in the assay filed under Rattus norvegicus [2] stood at 0.06. Further, the results for the ED50 in the assay on Rattus norvegicus [3] and in the assay on Rattus norvegicus [5] were 7.8 mg/kg and 43.1 mg/kg, respectively. Also, in assay [4], the Ratio came to 5.52.

`CCCCCCC/N=C/N1CCC(C(c2ccccc2)c2ccccc2)CC1.O=C(O)/C=C/C(=O)O` displayed an I50 in assay [1] of 3300 nM. Moreover, the “Relative Potency” value in the assay filed under Rattus norvegicus [2] turned out to be 0.08. Moreover, the ED50 in the assay on Rattus norvegicus [3] was found to be 11.5 mg/kg; in the assay on Rattus norvegicus [5], 33.4 mg/kg. For the same compound, the Ratio in assay [4] amounted to 2.9.

`CCCCCC/N=C/N1CCC(C(c2ccccc2)c2ccccc2)CC1.O=C(O)/C=C/C(=O)O`: the I50 in assay [1] is recorded as 1900 nM. In the assay filed under Rattus norvegicus [2], the “Relative Potency” value was found to be 0.13. For the same compound, the ED50 worked out at 8.34 mg/kg in the assay with Rattus norvegicus [3] and 15 mg/kg in the assay on Rattus norvegicus [5]. For the same compound, in assay [4], the Ratio turned out to be 1.8.

Compound `CC(C)/N=C/N1CCC(C(c2ccccc2)c2ccccc2)CC1.O=C(O)/C=C/C(=O)O` registered an I50 in assay [1] of 1600 nM. Moreover, the “Relative Potency” value in the assay filed under Rattus norvegicus [2] is on record as 0.15. Besides, the ED50 was 8.6 mg/kg with Rattus norvegicus [3] and 15.1 mg/kg in the assay with Rattus norvegicus [5]. In addition, in assay [4], the Ratio came to 1.76.

Take `CCCC/N=C/N1CCC(C(c2ccccc2)c2ccccc2)CC1.O=C(O)/C=C/C(=O)O`: in assay [1], the I50 stood at 1600 nM. In the assay listed under Rattus norvegicus [2], the “Relative Potency” value came out at 0.15. The ED50 in the assay on Rattus norvegicus [3] stood at 7.6 mg/kg; in the assay on Rattus norvegicus [5] it was 10.3 mg/kg. Moreover, the Ratio in assay [4] is given as 1.36.

As for `CCCCCCCCC/N=C/N1CCC(C(c2ccccc2)c2ccccc2)CC1.O=C(O)/C=C/C(=O)O`, in assay [1], the I50 was over 10000 nM. Besides, the ED50 was 10.8 mg/kg with Rattus norvegicus [3] and 40.4 mg/kg with Rattus norvegicus [5]. For the same compound, the Ratio in assay [4] came out at 3.74.

In assay [1], `CCCCCCCC/N=C/N1CCC(C(c2ccccc2)c2ccccc2)CC1.O=C(O)/C=C/C(=O)O` showed an I50 of 8600 nM. Also, in the assay filed under Rattus norvegicus [2], the “Relative Potency” value is reported as 0.04. Further, the values for the ED50 in the assay with Rattus norvegicus [3] and in the assay on Rattus norvegicus [5] were 10.9 mg/kg and 176 mg/kg, respectively. Besides, in assay [4], the Ratio amounted to 16.15.

Take `CN1[C@@H]2CC[C@H]1C[C@@H](OC(=O)C(CO)c1ccccc1)C2` (stereo partly drawn) [ATROPINE]: the ED50 in the assay with Rattus norvegicus [3] worked out at 0.64 mg/kg; with Rattus norvegicus [5], 0.35 mg/kg.

Consider `CN/C(=N\CCSCc1nc[nH]c1C)NC#N` [CIMETIDINE], for which the ED50 in the assay with Rattus norvegicus [6] was found to be 160 mg/kg; in the assay listed under Rattus norvegicus [7], 7.6 mg/kg.
